SMILES strings stand for the structures. Records with an inconclusive call do not appear. Activity calls are given as the source filed them.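 The calls were made as follows: active = luminescence cut by more than half of the full-inhibition control window in a dose series; inconclusive = no clear call, values can overlap the other calls; inactive = signal rising instead of falling, or the rest.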

Our source for the outcome values is PubChem BioAssay AID493236 (Broad Institute, 2011).

For the assay, the system named is proteasome chymotrypsin-like activity (human). The assay can be described thus: proteasome chymotrypsin-like activity inhibitors, dose response, counter-screen for HIF pathway activator project, cell-based, U2OS, luminescence, dry powder, set 4 (AID 493236). A digest of the protocol: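 Times: 24 h plating, 4 h compound, 2 h reagent / System: U2OS cells / Quantity: 2,500 U2OS cells per well / Technique: Proteasome-Glo luminescence / Repeats: each compound tested in duplicate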

Consider `N#CC1(c2ccccc2)CCN(Cc2ccc(O)c3ncccc23)CC1`, for which the compound was called inactive.
The result for `Oc1ccc(CN2CCC3CCCCC3C2)c2cccnc12` (configuration not stated) reads “inactive”.
